ChEMBL document CHEMBL1125626, “Synthesis and structure-activity relationship of new cephalosporins with amino heterocycles at C-7. Dependence of the antibacterial spectrum and beta-lactamase stability on the pKa of the C-7 heterocycle” (1991)
≈ marks a conversion by molar mass, not a printed value.

What was measured:
Enterobacter cloacae [1] = assay: Minimum inhibitory concentration against Enterobacter cloacae P99 (inoculum, 10e4 cfu per spot)(type I lactamase producer); format: functional
Outline: (§1)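 MIC in µg/mL, determined in Jewell and Permain growth medium with spot inoculation at 10^4 cfu per spot. P99 is described as a constitutive type I lactamase producer.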

Streptococcus pyogenes = assay: Minimum inhibitory concentration against Streptococcus pyogenes (inoculum, 10e5 cfu per spot) A1; format: functional
Outline: (§2)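 MIC in µg/mL, determined in Jewell and Permain growth medium with spot inoculation at 10^5 cfu per spot.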

Pseudomonas aeruginosa = assay: Minimum inhibitory concentration against Pseudomonas aeruginosa A21 (inoculum, 10e5 cfu per spot); format: functional; outline: as §2
Staphylococcus aureus [2] = assay: Minimum inhibitory concentration against Staphylococcus aureus A4 (inoculum, 10e5 cfu per spot); format: functional; outline: as §2
Klebsiella pneumoniae = assay: Minimum inhibitory concentration against Klebsiella pneumoniae A24 (inoculum, 10e5 cfu per spot); format: functional; outline: as §2
Escherichia coli [3] = assay: Minimum inhibitory concentration against Escherichia coli X4 (inoculum, 10e4 cfu per spot)
Escherichia coli [4] = assay: Minimum inhibitory concentration against Escherichia coli A8 (inoculum, 10e5 cfu per spot); format: functional; outline: as §2
Proteus mirabilis = assay: Minimum inhibitory concentration against Proteus mirabilis A18 (inoculum, 10e5 cfu per spot); format: functional; outline: as §2
Escherichia coli [5] = assay: Minimum inhibitory concentration against Escherichia coli DCO (inoculum, 10e4 cfu per spot); format: functional; outline: as §1
Klebsiella aerogenes [6] = assay: Minimum inhibitory concentration against Klebsiella aerogenes X6 (inoculum, 10e4 cfu per spot); format: functional; outline: as §1
Enterobacter cloacae [7] = assay: Minimum inhibitory concentration against Enterobacter cloacae A13 (inoculum, 10e5 cfu per spot); format: functional; outline: as §2
Serratia marcescens = assay: Minimum inhibitory concentration against Serratia marcescens A16 (inoculum, 10e5 cfu per spot); format: functional; outline: as §2
Escherichia coli [8] = assay: Minimum inhibitory concentration against Escherichia coli DC2 (inoculum, 10e4 cfu per spot); format: functional; outline: as §1
Escherichia coli [9] = assay: Minimum inhibitory concentration against Escherichia coli TEM X3 (inoculum, 10e4 cfu per spot)(TEM I type lactamase producer)
Klebsiella aerogenes [10] = assay: Minimum inhibitory concentration against Klebsiella aerogenes X5L (inoculum, 10e4 cfu per spot); format: functional; outline: as §1
Staphylococcus aureus [11] = assay: Minimum inhibitory concentration against Staphylococcus aureus A6 (inoculum, 10e5 cfu per spot); format: functional; outline: as §2
Enterobacter cloacae [12] = assay: Minimum inhibitory concentration against Enterobacter cloacae P99 (inoculum, 10e4 cfu per spot); format: functional; outline: as §1

| SMILES | MIC (Enterobacter cloacae [1]) [µg/mL] | MIC (Streptococcus pyogenes) [µg/mL] | MIC (Pseudomonas aeruginosa) [µg/mL] | MIC (Staphylococcus aureus [2]) [µg/mL] | MIC (Klebsiella pneumoniae) [µg/mL] | MIC (Escherichia coli [3]) [µg/mL] | MIC (Escherichia coli [4]) [µg/mL] | MIC (Proteus mirabilis) [µg/mL] | MIC (Escherichia coli [5]) [µg/mL] | MIC (Klebsiella aerogenes [6]) [µg/mL] | MIC (Enterobacter cloacae [7]) [µg/mL] | MIC (Serratia marcescens) [µg/mL] | MIC (Escherichia coli [8]) [µg/mL] | MIC (Escherichia coli [9]) [µg/mL] | MIC (Klebsiella aerogenes [10]) [µg/mL] | MIC (Staphylococcus aureus [11]) [µg/mL] | MIC (Enterobacter cloacae [12]) [µg/mL] |
| --- | --- | --- | --- | --- | --- | --- | --- | --- | --- | --- | --- | --- | --- | --- | --- | --- | --- |
| CO[C@@]1(NC2=NCCN2)C(=O)N2C(C(=O)OC(c3ccccc3)c3ccccc3)=C(C)CSC21 (stereo not given in full) | > 256 | > 256 | > 256 | > 256 | > 256 | > 256 | > 256 | > 256 | > 256 | > 256 | > 256 | > 256 | > 256 | > 256 | > 256 | > 256 | > 256 |
| CC1=C(C(=O)OC(C)(C)C)N2C(=O)[C@@H](Nc3nc4ccccc4n3CC(=O)OC(C)(C)C)C2SC1 (stereo not given in full) | > 256 | > 256 | > 256 | > 256 |  | > 256 | > 256 | > 256 | > 256 | > 256 | > 256 | > 256 | > 256 | > 256 | > 256 | > 256 | > 256 |
| CO[C@@]1(Nc2nc3ccccc3[nH]2)C(=O)N2C(C(=O)OC(c3ccccc3)c3ccccc3)=C(COC(C)=O)CSC21 (stereo not given in full) | > 256 | > 256 | > 256 | > 256 | > 256 | > 256 | > 256 | > 256 | > 256 | > 256 | > 256 | > 256 | > 256 | > 256 | > 256 | > 256 | > 256 |
| CC(=O)OCC1=C(C(=O)OC(c2ccccc2)c2ccccc2)N2C(=O)[C@@H](Nc3nc4cc(C(=O)O)ccc4[nH]3)C2SC1 (stereo not given in full) | > 256 | 8 (≈ 13.4 µM) | > 256 | 256 (≈ 428 µM) | 32 (≈ 53.5 µM) | 8 (≈ 13.4 µM) | 16 (≈ 26.7 µM) | 32 (≈ 53.5 µM) | 8 (≈ 13.4 µM) | 16 (≈ 26.7 µM) | > 256 | > 256 | 0.25 (≈ 0.418 µM) | 16 (≈ 26.7 µM) | > 256 | 32 (≈ 53.5 µM) | 4 (≈ 6.68 µM) |
| CC(=O)OCC1=C(C(=O)OC(c2ccccc2)c2ccccc2)N2C(=O)[C@@H](Nc3nc4cscc4[nH]3)C2SC1 (stereo not given in full) | > 256 | 2 (≈ 3.57 µM) | > 256 | 32 (≈ 57.1 µM) | 16 (≈ 28.5 µM) | 0.5 (≈ 0.892 µM) | 8 (≈ 14.3 µM) | 32 (≈ 57.1 µM) | 1 (≈ 1.78 µM) | 2 (≈ 3.57 µM) | > 256 | > 256 | 0.06 (≈ 0.107 µM) | 4 (≈ 7.13 µM) | 128 (≈ 228 µM) | 4 (≈ 7.13 µM) | 1 (≈ 1.78 µM) |
| CC1=C(C(=O)OC(c2ccccc2)c2ccccc2)N2C(=O)[C@@H](NC3=NCC(C)N3)C2SC1 (stereo not given in full) | 2 (≈ 4.32 µM) | > 256 | > 256 | > 256 | > 256 | 2 (≈ 4.32 µM) | 128 (≈ 277 µM) | > 256 | 8 (≈ 17.3 µM) | 8 (≈ 17.3 µM) | > 256 | > 256 | 4 (≈ 8.65 µM) | 2 (≈ 4.32 µM) | 40 (≈ 86.5 µM) | > 256 | 2 (≈ 4.32 µM) |
| CC(=O)OCC1=C(C(=O)OC(c2ccccc2)c2ccccc2)N2C(=O)[C@@H](Nc3nc4c(N)cccc4[nH]3)C2SC1 (stereo not given in full) | > 200 | 40 (≈ 70.2 µM) | > 200 | > 200 | > 200 | 8 (≈ 14 µM) | 40 (≈ 70.2 µM) | 200 (≈ 351 µM) | 4 (≈ 7.02 µM) | 8 (≈ 14 µM) | > 200 | > 200 | 1 (≈ 1.76 µM) | 128 (≈ 225 µM) | > 200 | 40 (≈ 70.2 µM) | 4 (≈ 7.02 µM) |
| CC(=O)OCC1=C(C(=O)OC(C)(C)C)N2C(=O)[C@@H](Nc3nc4cc([N+](=O)[O-])ccc4[nH]3)C2SC1 (stereo not given in full) | > 200 | 1 (≈ 2.04 µM) | > 200 | 200 (≈ 409 µM) | 40 (≈ 81.7 µM) | > 200 | 40 (≈ 81.7 µM) | 40 (≈ 81.7 µM) | 128 (≈ 261 µM) | > 200 | 40 (≈ 81.7 µM) | > 200 | 8 (≈ 16.3 µM) | > 200 | > 200 | 1 (≈ 2.04 µM) | 64 (≈ 131 µM) |
| Cn1nnnc1SCC1=C(C(=O)OC(C)(C)C)N2C(=O)[C@@H](NC3=NCCN3)C2SC1 (stereo not given in full) | 8 (≈ 17.7 µM) | 128 (≈ 283 µM) | > 256 | > 256 | 2 (≈ 4.42 µM) | 1 (≈ 2.21 µM) | 2 (≈ 4.42 µM) | > 256 | 8 (≈ 17.7 µM) | 1 (≈ 2.21 µM) |  | 32 (≈ 70.7 µM) |  | 1 (≈ 2.21 µM) | 2 (≈ 4.42 µM) | > 256 | 1 (≈ 2.21 µM) |
| CC1=C(C(=O)OC(c2ccccc2)c2ccccc2)N2C(=O)[C@@H](NC3=NC(C(N)=O)CN3)C2SC1 (stereo not given in full) | 8 (≈ 16.3 µM) | > 256 | > 256 | > 256 | 16 (≈ 32.5 µM) | 8 (≈ 16.3 µM) | 32 (≈ 65.1 µM) | > 256 | 8 (≈ 16.3 µM) | 16 (≈ 32.5 µM) | > 256 | > 256 | 2 (≈ 4.07 µM) | 8 (≈ 16.3 µM) | 16 (≈ 32.5 µM) | > 256 | 4 (≈ 8.14 µM) |
| CC1=C(C(=O)OC(c2ccccc2)c2ccccc2)N2C(=O)[C@@H](NC3=NC(c4ccc(C#N)cc4)CN3)C2SC1 (stereo not given in full) | 8 (≈ 14.6 µM) | 64 (≈ 116 µM) | > 256 | > 256 | 16 (≈ 29.1 µM) | 4 (≈ 7.28 µM) | 4 (≈ 7.28 µM) | > 256 | 2 (≈ 3.64 µM) | 8 (≈ 14.6 µM) | > 256 | 16 (≈ 29.1 µM) | 2 (≈ 3.64 µM) | 4 (≈ 7.28 µM) | 8 (≈ 14.6 µM) | > 256 | 4 (≈ 7.28 µM) |
| CC(=O)OCC1=C(C(=O)OC(C)(C)C)N2C(=O)[C@@H](Nc3nc4ccccc4n3C)C2SC1 (stereo not given in full) | > 256 | 32 (≈ 69.8 µM) | > 256 | > 256 |  | 32 (≈ 69.8 µM) | 128 (≈ 279 µM) | 32 (≈ 69.8 µM) | 64 (≈ 140 µM) | 256 (≈ 558 µM) | > 256 | > 256 | 0.25 (≈ 0.545 µM) | 64 (≈ 140 µM) | 256 (≈ 558 µM) | 32 (≈ 69.8 µM) | 64 (≈ 140 µM) |
